The results in this text go back to ChEMBL document CHEMBL1671679, “Lack of pharmacokinetic interaction between amdoxovir and reduced- and standard-dose zidovudine in HIV-1-infected individuals” (Antimicrob Agents Chemother, 2010).

Data set [1] relates to Homo sapiens. Nature of the data set: AUC (0 to 12 hrs) in HIV-1 infected patient assessed as beta-D-dioxolane guanosine level at 500 mg, po bid on day 10 coadministered with 200 mg, po bid zidovudine by LC-MS/MS analysis. As to conditions: in vivo. On the set-up: time < 12 hr, dose 500 mg, route oral. Format: ADME, organism-based, Plasma. The essentials: (§1)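 Untreated Hispanic HIV-1-infected adults (viral load ≥5,000 copies/ml, CD4 ≥200 cells/mm3). Blood was drawn into DCF-containing EDTA tubes on day 1 (0–12 h) and on day 10 (0–48 h post last dose), then stored at −80°C. Plasma was methanol-extracted with an internal standard and run by LC-MS/MS (2–3,000 ng/ml AMDX/DXG; 2–5,000 ng/ml ZDV). Noncompartmental analysis assumed extravascular input; τ = 12 h; geometric means reported; accumulation was taken as AUCτ day 10/day 1.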

For data set [2], the system named is Homo sapiens. Nature of the data set: Cmax in HIV-1 infected patient assessed as beta-D-dioxolane guanosine level at 500 mg, po bid on day 10 coadministered with 300 mg, po bid zidovudine by LC-MS/MS analysis. The format is ADME, organism-based. Details: dose 500 mg, route oral. To be noted: in vivo. Put shortly: as §1
Data set [3] can be described thus: Drug level in HIV-1 infected patient urine assessed as beta-D-dioxolane guanosine level at 500 mg, po bid on day 10 coadministered with 200 mg, po bid zidovudine by LC-MS/MS analysis. Format: ADME, organism-based. To be noted: human, in vivo. Put shortly: (§2)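 At steady state (day 10), urine collected over one 12-h dose interval was analyzed by LC-MS/MS for AMDX, DXG, ZDV and ZDV-5′-O-glucuronide. Samples were diluted 100-fold, and the assay was linear from 1 to 500 μg/ml. Results are expressed as percentage of the dose recovered as each analyte (geometric means). Subjects were untreated HIV-1-infected adults.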

Data set [4] relates to Homo sapiens. Nature of the data set: Tmax in HIV-1 infected patient assessed as beta-D-dioxolane guanosine level at 500 mg, po bid on day 10 by LC-MS/MS analysis. The format is ADME, organism-based. To be noted: in vivo. The essentials:
(§3)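 Treatment-naive Hispanic HIV-1-infected adults (≥5,000 RNA copies/ml, CD4 ≥200 cells/mm3). Blood drawn after first dose on day 1 (0–12 h) and after last dose on day 10 (0–48 h) into DCF-containing EDTA tubes to block ex vivo deamination, centrifuged, plasma stored −80°C. Methanol extraction with internal standard, LC-MS/MS (linear 2–3,000 ng ml−1 for AMDX and DXG). Noncompartmental analysis assuming extravascular input; geometric means reported.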

Data set [5] deals with Homo sapiens. As to the kind of experiment: Apparent oral clearance in HIV-1 infected patient assessed as beta-D-dioxolane guanosine level at 500 mg, po bid on day 10 by LC-MS/MS analysis. The format is ADME, organism-based. To be noted: in vivo. The essentials:
as §1

The test system of data set [6] is Homo sapiens. As to the kind of experiment: AUC (0 to 12 hrs) in HIV-1 infected patient assessed as beta-D-dioxolane guanosine level at 500 mg, po bid on day 10 coadministered with 300 mg, po bid zidovudine by LC-MS/MS analysis. Format: ADME, organism-based, Plasma. Details: time < 12 hr, dose 500 mg, route oral. As to conditions: in vivo. The essentials:
as §1

Data set [7] relates to Homo sapiens. As to the kind of experiment: Half life in HIV-1 infected patient assessed as beta-D-dioxolane guanosine level at 500 mg, po bid on day 10 coadministered with 200 mg, po bid zidovudine by LC-MS/MS analysis. Format: ADME, organism-based. To be noted: in vivo. The essentials: as §1
For data set [8], the system named is Homo sapiens. Nature of the data set: Ratio of AUC (0 to 12 hrs) in HIV-1 infected patient assessed as beta-D-dioxolane guanosine level at 500 mg, po bid on day 10 coadministered with 300 mg, po bid zidovudine to AUC (0 to 12 hrs) in HIV-1 infected patient assessed as beta-D-dioxolane guanosine level at 500 mg, po bid on day 1 coadministered with 300 mg, po bid zidovudine. The format is ADME, organism-based. To be noted: in vivo. Put shortly:
as §1

The nature of data set [9]: Drug level in HIV-1 infected patient urine assessed as beta-D-dioxolane guanosine level at 500 mg, po bid on day 10 by LC-MS/MS analysis. Format: ADME, organism-based. To be noted: human, in vivo. Put shortly: as §2
The test system of data set [10] is Homo sapiens. As to the kind of experiment: Half life in HIV-1 infected patient assessed as beta-D-dioxolane guanosine level at 500 mg, po bid on day 10 coadministered with 300 mg, po bid zidovudine by LC-MS/MS analysis. The format is ADME, organism-based. To be noted: in vivo. The essentials:
as §1

Data set [11] deals with Homo sapiens. As to the kind of experiment: Half life in HIV-1 infected patient assessed as beta-D-dioxolane guanosine level at 500 mg, po bid on day 10 by LC-MS/MS analysis. The format is ADME, organism-based. To be noted: in vivo. Put shortly: as §1
In data set [12] the test system is Homo sapiens. Nature of the data set: Cmax in HIV-1 infected patient assessed as beta-D-dioxolane guanosine level at 500 mg, po bid on day 1 by LC-MS/MS analysis. On the set-up: dose 500 mg, route oral. The format is ADME, organism-based. As to conditions: in vivo. The essentials: as §1
In data set [13] the test system is Homo sapiens. As to the kind of experiment: Half life in HIV-1 infected patient assessed as beta-D-dioxolane guanosine level at 500 mg, po bid on day 1 by LC-MS/MS analysis. Format: ADME, organism-based. As to conditions: in vivo. Put shortly:
as §1

The subject of data set [14] is Homo sapiens. As to the kind of experiment: Cmax in HIV-1 infected patient assessed as beta-D-dioxolane guanosine level at 500 mg, po bid on day 10 coadministered with 200 mg, po bid zidovudine by LC-MS/MS analysis. The format is ADME, organism-based. On the set-up: dose 500 mg, route oral. As to conditions: in vivo. The essentials:
as §1

Data set [15] relates to Homo sapiens. As to the kind of experiment: Tmax in HIV-1 infected patient assessed as beta-D-dioxolane guanosine level at 500 mg, po bid on day 10 coadministered with 300 mg, po bid zidovudine by LC-MS/MS analysis. The format is ADME, organism-based. As to conditions: in vivo. Put shortly:
as §3

Data set [16] deals with Homo sapiens. As to the kind of experiment: Ratio of AUC (0 to 12 hrs) in HIV-1 infected patient assessed as beta-D-dioxolane guanosine level at 500 mg, po bid on day 10 coadministered with 200 mg, po bid zidovudine to AUC (0 to 12 hrs) in HIV-1 infected patient assessed as beta-D-dioxolane guanosine level at 500 mg, po bid on day 1 coadministered with 200 mg, po bid zidovudine. To be noted: in vivo. The format is ADME, organism-based. Put shortly: as §1

Data set [17] concerns Homo sapiens. As to the kind of experiment: Ratio of AUC (0 to 12 hrs) in HIV-1 infected patient assessed as beta-D-dioxolane guanosine level at 500 mg, po bid on day 10 to AUC (0 to 12 hrs) in HIV-1 infected patient assessed as beta-D-dioxolane guanosine level at 500 mg, po bid on day 1. Format: ADME, organism-based. To be noted: in vivo. The essentials:
as §1

For data set [18], the system named is Homo sapiens. Nature of the data set: AUC (0 to 12 hrs) in HIV-1 infected patient assessed as beta-D-dioxolane guanosine level at 500 mg, po bid on day 10 by LC-MS/MS analysis. The format is ADME, organism-based, Plasma. To be noted: in vivo. On the set-up: dose 500 mg, time < 12 hr, route oral. Put shortly: as §1
A short description of data set [19]: Drug level in HIV-1 infected patient urine assessed as beta-D-dioxolane guanosine level at 500 mg, po bid on day 10 coadministered with 300 mg, po bid zidovudine by LC-MS/MS analysis. Format: ADME, organism-based. To be noted: human, in vivo. The essentials: as §2
Data set [20] deals with Homo sapiens. As to the kind of experiment: Apparent oral clearance in HIV-1 infected patient assessed as beta-D-dioxolane guanosine level at 500 mg, po bid on day 10 coadministered with 300 mg, po bid zidovudine by LC-MS/MS analysis. Format: ADME, organism-based. To be noted: in vivo. The essentials: as §1
Data set [21] deals with Homo sapiens. As to the kind of experiment: Tmax in HIV-1 infected patient assessed as beta-D-dioxolane guanosine level at 500 mg, po bid on day 10 coadministered with 200 mg, po bid zidovudine by LC-MS/MS analysis. As to conditions: in vivo. Format: ADME, organism-based. Put shortly: as §3
Data set [22] has as its system Homo sapiens. Nature of the data set: Cmax in HIV-1 infected patient assessed as beta-D-dioxolane guanosine level at 500 mg, po bid on day 10 by LC-MS/MS analysis. Format: ADME, organism-based. Details: dose 500 mg, route oral. As to conditions: in vivo. Put shortly: as §1
Data set [23] deals with Homo sapiens. As to the kind of experiment: Apparent oral clearance in HIV-1 infected patient assessed as beta-D-dioxolane guanosine level at 500 mg, po bid on day 10 coadministered with 200 mg, po bid zidovudine by LC-MS/MS analysis. The format is ADME, organism-based. As to conditions: in vivo. Put shortly: as §1

Structures are written as SMILES.

Regarding `Nc1nc2c(ncn2[C@H]2CO[C@@H](CO)O2)c(=O)[nH]1`, the AUC in the data set with Homo sapiens [1] was found to be 6225 ng·h/mL; with Homo sapiens [6] it was 7658 ng·h/mL; in the data set with Homo sapiens [18] it was 6834 ng·h/mL. In addition, the Cmax in the data set with Homo sapiens [2] was found to be 1908 ng/mL; in the data set on Homo sapiens [12], 1272 ng/mL; in the data set on Homo sapiens [14], 1315 ng/mL; with Homo sapiens [22], 1545 ng/mL. The Drug uptake in data set [3] was found to be 26.2%; in data set [9], 25.3%; in data set [19] it was 27.7%. Further, the Tmax was 1.3 h with Homo sapiens [4], 1.8 h with Homo sapiens [15] and 1.5 h in the data set with Homo sapiens [21]. Moreover, the CL/F with Homo sapiens [5] turned out to be 14.7 mL/min/kg; with Homo sapiens [20], 15.2 mL/min/kg; in the data set with Homo sapiens [23] it was 15.8 mL/min/kg. The t1/2 with Homo sapiens [7] is 14.7 h; with Homo sapiens [10] it was 14.8 h; with Homo sapiens [11] it was 17.6 h; in the data set on Homo sapiens [13], 2.5 h. Moreover, the “Ratio AUC” value amounted to 1.19 with Homo sapiens [8], 0.91 in the data set on Homo sapiens [16] and 1.18 with Homo sapiens [17].
